Test results from ChEMBL document CHEMBL4033657, “N-Aryl-N'-ethyleneaminothioureas effectively inhibit acetylcholinesterase 1 from disease-transmitting mosquitoes” (Eur J Med Chem, 2017).
The source made the active and inactive calls. No cut-off for these calls is given here.

Experiments:
[1] = (§1) Inhibition of recombinant full length Aedes aegypti AChE1 expressed in baculovirus-infected Sf9 insect cells using acetylthiocholine iodide as substrate measured over 60 secs by Ellman's method
Outline: (§2)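 Secreted, non-purified recombinant enzyme in growth medium, tested as enzyme source. Ellman assay at 30 °C in 0.1 M phosphate buffer pH 7.4 with 0.2 mM DTNB and 1 mM acetylthiocholine iodide; A412 followed over 60 s. Compound (100 mM DMSO stock) tested at eight concentrations, maximum 1 mM. Activity set relative to eight uninhibited controls per plate; IC50 from three-parameter variable-slope fit; 2-3 independent replicates.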

Acetylcholinesterase [2] = biological target: Acetylcholinesterase (Homo sapiens, UniProt P22303); assay: Inhibition of recombinant human AChE expressed in HEK293F cells using acetylthiocholine iodide as substrate measured over 60 secs by Ellman's method; parameters: species or system HEK293
Acetylcholinesterase [3] = biological target: Acetylcholinesterase (Anopheles gambiae, UniProt Q869C3); assay: (§3) Inhibition of recombinant full length Anopheles gambiae AChE1 expressed in baculovirus-infected Sf9 insect cells using acetylthiocholine iodide as substrate measured over 60 secs by Ellman's method
Acetylcholinesterase [4] = biological target: Acetylcholinesterase (Anopheles gambiae, UniProt Q869C3, G122S); assay: Inhibition of recombinant full length Anopheles gambiae AChE1 G122S mutant expressed in baculovirus-infected Sf9 insect cells using acetylthiocholine iodide as substrate measured over 60 secs by Ellman's method
[5] = Selectivity ratio of IC50 for recombinant human AChE expressed in HEK293F cells to IC50 for recombinant full length Anopheles gambiae AChE1 expressed in baculovirus-infected Sf9 insect cells
Outline: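 Ratio of the hAChE IC50 divided by the higher of the AgAChE1 or AaAChE1 IC50. Each IC50 came from an Ellman assay (1 mM acetylthiocholine, 0.2 mM DTNB, pH 7.4, 30 °C) with eight concentrations up to 1 mM, using 2-3 replicates.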

Aedes aegypti [6] = assay: as §1; outline: as §2
[7] = biological target: Acetylcholinesterase (Anopheles gambiae) (UniProt Q869C3); assay: as §3
[8] = biological target: Acetylcholinesterase (Anopheles gambiae) (UniProt Q869C3); assay: Inhibition of recombinant full length Anopheles gambiae AChE1 expressed in baculovirus-infected Sf9 insect cells at 1 mM using acetylthiocholine iodide as substrate measured over 60 secs by Ellman's method; outline: as §2
Aedes aegypti [9] = assay: Inhibition of recombinant full length Aedes aegypti AChE1 expressed in baculovirus-infected Sf9 insect cells at 1 mM using acetylthiocholine iodide as substrate measured over 60 secs by Ellman's method; outline: as §2
[10] = tested on: Acetylcholinesterase (Anopheles gambiae), Q869C3 [G122S]; assay: Inhibition of recombinant full length Anopheles gambiae AChE1 G122S mutant expressed in baculovirus-infected Sf9 insect cells up to 1 mM using acetylthiocholine iodide as substrate measured over 60 secs by Ellman's method; outline: as §2

## S=C(NCCN1CCCCC1)Nc1cccc(Cl)c1
[1]
  IC50: 120 µM
Acetylcholinesterase [2]
  IC50: 190 µM
Acetylcholinesterase [3]
  IC50: 140 µM
Acetylcholinesterase [4]
  IC50: 22 µM
[5]
  Ratio IC50: 1

## COc1ccc(NC(S)=NCCN2CCC(C)CC2)cc1Cl
[1]
  IC50: 0.63 µM
Aedes aegypti [6]
  inhibition: Dose-dependent effect
Acetylcholinesterase [2]
  IC50: 12 µM
[7]
  inhibition: Dose-dependent effect
Acetylcholinesterase [3]
  IC50: 0.96 µM
[8]
  inhibition: 90%
Aedes aegypti [9]
  inhibition: 90%
Acetylcholinesterase [4]
  IC50: 24 µM
[5]
  Ratio IC50: 13

## COc1cc(NC(=S)NCCN2CCOCC2)ccc1Cl
[1]
  IC50: > 200 µM
Acetylcholinesterase [2]
  IC50: > 200 µM
Acetylcholinesterase [3]
  IC50: > 200 µM
Acetylcholinesterase [4]
  IC50: > 200 µM

## COc1ccccc1N=C(S)NCCN1CCOCC1
[1]
  IC50: > 200 µM
Acetylcholinesterase [2]
  IC50: > 200 µM
[10]
  inhibition: inactive
Acetylcholinesterase [3]
  IC50: > 200 µM

## CN(C)CCN=C(S)Nc1cccc(Cl)c1
[1]
  IC50: 83 µM
Acetylcholinesterase [2]
  IC50: 140 µM
Acetylcholinesterase [3]
  IC50: 96 µM
Acetylcholinesterase [4]
  IC50: > 200 µM
[5]
  Ratio IC50: 1

## CN(C)CC/N=C(/S)Nc1ccc(S(N)(=O)=O)cc1
[1]
  IC50: 56 µM
Acetylcholinesterase [2]
  IC50: > 200 µM
[10]
  inhibition: inactive
Acetylcholinesterase [3]
  IC50: 74 µM
[5]
  Ratio IC50: > 2.7

## COc1ccc(NC(S)=NCCN2CCC(C)CC2)cc1
[1]
  IC50: > 200 µM
Acetylcholinesterase [2]
  IC50: > 200 µM
Acetylcholinesterase [3]
  IC50: > 200 µM
Acetylcholinesterase [4]
  IC50: > 200 µM

## CN(C)CCN=C(S)Nc1ccccc1Cl
[5]
  Ratio IC50: > 12

## COc1ccc(NC(S)=NCCN2CCOCC2)cc1
Acetylcholinesterase [2]
  IC50: > 200 µM
Acetylcholinesterase [3]
  IC50: 11 µM
Acetylcholinesterase [4]
  IC50: > 200 µM
[5]
  Ratio IC50: > 18

## FC(F)(F)c1ccc(NC(=S)NCCN2CCCCC2)cc1
[1]
  IC50: > 200 µM
Acetylcholinesterase [2]
  IC50: > 200 µM
Acetylcholinesterase [3]
  IC50: > 200 µM
Acetylcholinesterase [4]
  IC50: > 200 µM

## S=C(NCCN1CCOCC1)Nc1cccc(Cl)c1
[1]
  IC50: 53 µM
Acetylcholinesterase [2]
  IC50: > 200 µM
Acetylcholinesterase [3]
  IC50: 68 µM
Acetylcholinesterase [4]
  IC50: > 200 µM
[5]
  Ratio IC50: > 3

## COc1ccc(NC(=S)NCCN(C)C)cc1Cl
[1]
  IC50: 16 µM
Acetylcholinesterase [2]
  IC50: 46 µM
Acetylcholinesterase [3]
  IC50: 18 µM
Acetylcholinesterase [4]
  IC50: 17 µM
[5]
  Ratio IC50: 3

## COc1ccc(NC(=S)NCCN2CCCCC2)cc1
[1]
  IC50: 28 µM
Acetylcholinesterase [2]
  IC50: 120 µM
Acetylcholinesterase [3]
  IC50: 29 µM
Acetylcholinesterase [4]
  IC50: 94 µM
[5]
  Ratio IC50: 4

## CC1CCN(CCNC(=S)Nc2cccc(Cl)c2)CC1
[1]
  IC50: > 200 µM
Acetylcholinesterase [2]
  IC50: > 200 µM
Acetylcholinesterase [3]
  IC50: > 200 µM
Acetylcholinesterase [4]
  IC50: > 200 µM

## NS(=O)(=O)c1ccc(NC(=S)NCCN2CCOCC2)cc1
[1]
  IC50: > 200 µM
Acetylcholinesterase [2]
  IC50: > 200 µM
[10]
  inhibition: inactive
Acetylcholinesterase [3]
  IC50: > 200 µM

## CN(C)CCNC(=S)Nc1ccccc1Cl
[1]
  IC50: 14 µM
Acetylcholinesterase [2]
  IC50: > 200 µM
Acetylcholinesterase [3]
  IC50: 17 µM
Acetylcholinesterase [4]
  IC50: > 200 µM

## NS(=O)(=O)c1ccc(NC(=S)NCCN2CCCCC2)cc1
[1]
  IC50: 5.5 µM
Aedes aegypti [6]
  inhibition: Dose-dependent effect
Acetylcholinesterase [2]
  IC50: 90 µM
[7]
  inhibition: Dose-dependent effect
Acetylcholinesterase [3]
  IC50: 7.8 µM
[8]
  inhibition: 70%
Aedes aegypti [9]
  inhibition: 70%
Acetylcholinesterase [4]
  IC50: 33 µM
[5]
  Ratio IC50: 12

## COc1ccccc1NC(=S)NCCN1CCCCC1
[1]
  IC50: 22 µM
Acetylcholinesterase [2]
  IC50: 32 µM
Acetylcholinesterase [3]
  IC50: 29 µM
Acetylcholinesterase [4]
  IC50: 66 µM
[5]
  Ratio IC50: 1
